Test results: the M2OR odorant receptor database
Where a chain is given by its changes, count along the chain named.

Legend:
Details in all cases: stereoisomer not certain
OR2A1 T73A R74C S168C = test system: T1, OR2A1 T73A R74C S168C
T1 sequence (whole entry): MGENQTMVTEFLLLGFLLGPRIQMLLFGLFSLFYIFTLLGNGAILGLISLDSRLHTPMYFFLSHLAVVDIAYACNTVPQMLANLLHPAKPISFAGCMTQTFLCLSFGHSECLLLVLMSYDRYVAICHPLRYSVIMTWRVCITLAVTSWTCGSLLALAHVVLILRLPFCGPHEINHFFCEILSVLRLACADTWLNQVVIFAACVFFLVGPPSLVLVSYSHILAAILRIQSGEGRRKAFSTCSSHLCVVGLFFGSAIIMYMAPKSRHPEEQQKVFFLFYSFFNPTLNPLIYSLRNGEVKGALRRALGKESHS
Outline: (§1)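 Whether a receptor–molecule pair is responsive (active) rests on the original authors' judgment that its measured signal was statistically different from baseline. Pairs without that judgment are non-responsive (inactive). Sources used varied assay methods, commonly transient luciferase assays in mammalian cell lines.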

OR2A12 (Homo sapiens) = target: T2, OR2A12 (Homo sapiens) (UniProt Q8NGT7)
T2 sequence (whole entry): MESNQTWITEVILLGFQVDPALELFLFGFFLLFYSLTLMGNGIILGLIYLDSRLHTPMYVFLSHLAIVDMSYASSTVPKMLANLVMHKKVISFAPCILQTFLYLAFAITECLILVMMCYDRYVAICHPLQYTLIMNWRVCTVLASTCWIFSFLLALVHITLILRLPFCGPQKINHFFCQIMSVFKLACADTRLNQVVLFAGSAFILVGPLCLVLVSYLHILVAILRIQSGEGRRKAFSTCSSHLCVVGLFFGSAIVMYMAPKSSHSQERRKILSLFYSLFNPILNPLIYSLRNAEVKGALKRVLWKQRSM
Outline: as §1

OR2A14 (Homo sapiens) = target: T3, OR2A14 (Homo sapiens) (UniProt Q96R47)
T3 sequence (whole entry): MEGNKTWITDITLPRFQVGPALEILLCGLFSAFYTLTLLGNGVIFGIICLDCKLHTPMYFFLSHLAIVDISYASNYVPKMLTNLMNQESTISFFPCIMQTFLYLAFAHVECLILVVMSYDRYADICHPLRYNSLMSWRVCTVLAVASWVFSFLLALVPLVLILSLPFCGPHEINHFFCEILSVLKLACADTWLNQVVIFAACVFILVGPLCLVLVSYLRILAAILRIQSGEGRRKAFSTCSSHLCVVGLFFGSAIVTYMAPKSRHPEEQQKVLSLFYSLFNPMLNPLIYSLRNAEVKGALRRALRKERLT
Outline: as §1

OR2A2 (Homo sapiens) = target: T4, OR2A2 (Homo sapiens) (UniProt Q6IF42)
T4 sequence (whole entry): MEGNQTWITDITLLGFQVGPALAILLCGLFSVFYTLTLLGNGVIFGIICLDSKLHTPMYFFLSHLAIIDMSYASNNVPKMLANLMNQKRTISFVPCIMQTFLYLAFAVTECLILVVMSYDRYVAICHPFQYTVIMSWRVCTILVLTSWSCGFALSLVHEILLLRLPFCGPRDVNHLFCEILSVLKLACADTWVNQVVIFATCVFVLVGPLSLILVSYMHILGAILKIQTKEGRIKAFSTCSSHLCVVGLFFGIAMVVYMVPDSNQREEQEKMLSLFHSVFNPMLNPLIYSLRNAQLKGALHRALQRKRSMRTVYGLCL
Outline: as §1

OR2A25 (Homo sapiens) = target: T5, OR2A25 (Homo sapiens) (UniProt A4D2G3)
T5 sequence (whole entry): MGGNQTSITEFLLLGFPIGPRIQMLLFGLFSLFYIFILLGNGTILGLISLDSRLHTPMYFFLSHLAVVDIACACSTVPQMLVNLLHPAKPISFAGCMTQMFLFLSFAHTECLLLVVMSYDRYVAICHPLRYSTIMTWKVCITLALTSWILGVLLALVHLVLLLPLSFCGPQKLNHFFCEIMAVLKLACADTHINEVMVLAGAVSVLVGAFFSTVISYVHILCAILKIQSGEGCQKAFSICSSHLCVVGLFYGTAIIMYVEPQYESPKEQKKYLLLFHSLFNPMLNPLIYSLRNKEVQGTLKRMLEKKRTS
Outline: as §1

OR2A2 = test system: T6, OR2A2
T6 sequence (whole entry): T4 sequence (whole entry) with F280L
Outline: as §1

OR2A4 (Homo sapiens) = target: T7, OR2A4 (Homo sapiens) (UniProt O95047)
T7 sequence (whole entry): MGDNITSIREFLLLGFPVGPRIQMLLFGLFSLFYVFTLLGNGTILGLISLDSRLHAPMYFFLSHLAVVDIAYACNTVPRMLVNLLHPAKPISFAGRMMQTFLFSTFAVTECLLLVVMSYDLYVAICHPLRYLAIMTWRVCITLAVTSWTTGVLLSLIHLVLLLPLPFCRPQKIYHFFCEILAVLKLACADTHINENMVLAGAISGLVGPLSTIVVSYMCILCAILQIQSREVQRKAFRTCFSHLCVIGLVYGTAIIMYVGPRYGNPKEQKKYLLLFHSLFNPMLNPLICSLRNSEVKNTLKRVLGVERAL
Outline: as §1

OR2A5 (Homo sapiens) = target: T8, OR2A5 (Homo sapiens) (UniProt Q96R48)
T8 sequence (whole entry): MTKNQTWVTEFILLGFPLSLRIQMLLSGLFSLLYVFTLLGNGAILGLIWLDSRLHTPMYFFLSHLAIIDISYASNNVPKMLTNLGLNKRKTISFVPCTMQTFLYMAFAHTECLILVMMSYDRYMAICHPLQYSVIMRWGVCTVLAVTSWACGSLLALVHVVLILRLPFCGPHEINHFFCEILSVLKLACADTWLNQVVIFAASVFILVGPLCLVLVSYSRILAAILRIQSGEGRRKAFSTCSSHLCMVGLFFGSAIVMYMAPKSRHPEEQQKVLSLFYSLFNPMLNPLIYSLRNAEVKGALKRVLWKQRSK
Outline: as §1

OR2A5 I126V A202S A255T = test system: T9, OR2A5 I126V A202S A255T
T9 sequence (whole entry): T8 sequence (whole entry) with I126V, A202S, A255T
Outline: as §1

OR2A7 (Homo sapiens) = target: T10, OR2A7 (Homo sapiens) (UniProt Q96R45)
T10 sequence (whole entry): T7 sequence (whole entry) with R9T, R238C, V250F
Outline: as §1

OR2A7 = test system: T11, OR2A7
T11 sequence (whole entry): T7 sequence (whole entry) with R238C, V250F
Outline: as §1

OR2AE1 (Homo sapiens) = target: T12, OR2AE1 (Homo sapiens) (UniProt Q8NHA4)
T12 sequence (whole entry): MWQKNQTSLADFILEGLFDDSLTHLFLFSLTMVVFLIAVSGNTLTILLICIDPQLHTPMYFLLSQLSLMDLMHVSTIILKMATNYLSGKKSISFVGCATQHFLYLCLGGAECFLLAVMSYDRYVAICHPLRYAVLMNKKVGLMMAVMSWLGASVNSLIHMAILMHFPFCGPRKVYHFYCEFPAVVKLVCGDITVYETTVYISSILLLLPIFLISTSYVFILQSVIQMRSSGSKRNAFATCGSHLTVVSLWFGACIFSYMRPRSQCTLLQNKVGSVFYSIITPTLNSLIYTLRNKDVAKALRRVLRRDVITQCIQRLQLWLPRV
Outline: as §1

OR2AG1 (Homo sapiens) = target: T13, OR2AG1 (Homo sapiens) (UniProt Q9H205)
T13 sequence (whole entry): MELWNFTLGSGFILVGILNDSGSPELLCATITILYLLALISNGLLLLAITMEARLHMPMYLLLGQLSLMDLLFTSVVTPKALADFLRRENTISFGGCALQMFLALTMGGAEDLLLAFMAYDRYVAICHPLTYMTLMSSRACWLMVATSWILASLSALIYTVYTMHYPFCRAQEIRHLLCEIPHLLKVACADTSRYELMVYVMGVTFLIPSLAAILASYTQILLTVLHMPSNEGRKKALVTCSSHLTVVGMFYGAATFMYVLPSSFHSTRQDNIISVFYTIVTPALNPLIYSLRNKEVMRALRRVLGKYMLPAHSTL
Outline: as §1

OR2AG2 (Homo sapiens) = target: T14, OR2AG2 (Homo sapiens) (UniProt A6NM03)
T14 sequence (whole entry): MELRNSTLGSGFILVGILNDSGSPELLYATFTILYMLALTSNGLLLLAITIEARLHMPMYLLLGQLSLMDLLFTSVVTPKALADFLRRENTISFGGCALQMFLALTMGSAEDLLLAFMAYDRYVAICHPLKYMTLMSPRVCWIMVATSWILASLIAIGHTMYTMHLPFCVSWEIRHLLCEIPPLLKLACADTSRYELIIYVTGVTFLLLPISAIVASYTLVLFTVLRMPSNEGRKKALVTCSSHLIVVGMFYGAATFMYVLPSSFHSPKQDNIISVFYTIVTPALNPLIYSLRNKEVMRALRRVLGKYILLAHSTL
Outline: as §1

OR2AK2 (Homo sapiens) = target: T15, OR2AK2 (Homo sapiens) (UniProt Q8NG84)
T15 sequence (whole entry): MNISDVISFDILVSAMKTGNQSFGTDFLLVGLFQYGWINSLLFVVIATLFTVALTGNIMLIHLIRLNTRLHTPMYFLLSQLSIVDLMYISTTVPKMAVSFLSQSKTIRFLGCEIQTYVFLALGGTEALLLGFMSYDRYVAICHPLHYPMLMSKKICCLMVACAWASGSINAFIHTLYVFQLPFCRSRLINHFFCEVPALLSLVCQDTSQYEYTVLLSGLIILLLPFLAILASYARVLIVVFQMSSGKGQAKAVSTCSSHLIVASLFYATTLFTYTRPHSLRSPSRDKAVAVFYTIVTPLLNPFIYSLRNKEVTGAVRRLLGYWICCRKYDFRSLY
Outline: as §1

OR2AP1 (Homo sapiens) = target: T16, OR2AP1 (Homo sapiens) (UniProt Q8NGE2)
T16 sequence (whole entry): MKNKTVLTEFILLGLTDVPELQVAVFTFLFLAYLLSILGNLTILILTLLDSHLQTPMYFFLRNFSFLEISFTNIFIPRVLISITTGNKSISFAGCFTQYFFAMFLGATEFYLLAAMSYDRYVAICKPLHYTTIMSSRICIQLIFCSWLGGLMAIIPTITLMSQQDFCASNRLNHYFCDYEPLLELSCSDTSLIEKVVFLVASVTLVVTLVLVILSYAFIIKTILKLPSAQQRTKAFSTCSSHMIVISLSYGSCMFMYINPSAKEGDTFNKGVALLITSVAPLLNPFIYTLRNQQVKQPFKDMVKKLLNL
Outline: as §1

OR2AT4 (Homo sapiens) = target: T17, OR2AT4 (Homo sapiens) (UniProt A6NND4)
T17 sequence (whole entry): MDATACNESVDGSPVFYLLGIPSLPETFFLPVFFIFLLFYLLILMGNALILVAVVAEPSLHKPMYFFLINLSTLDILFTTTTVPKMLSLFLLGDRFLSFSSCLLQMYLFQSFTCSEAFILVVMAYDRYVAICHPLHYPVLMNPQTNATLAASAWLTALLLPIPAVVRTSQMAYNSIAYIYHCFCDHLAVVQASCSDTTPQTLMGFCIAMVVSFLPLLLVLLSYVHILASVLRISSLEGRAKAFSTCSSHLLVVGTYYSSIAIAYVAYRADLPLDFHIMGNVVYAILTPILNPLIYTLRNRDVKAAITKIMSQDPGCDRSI
Outline: as §1

OR2B11 (Homo sapiens) = target: T18, OR2B11 (Homo sapiens) (UniProt Q5JQS5)
T18 sequence (whole entry): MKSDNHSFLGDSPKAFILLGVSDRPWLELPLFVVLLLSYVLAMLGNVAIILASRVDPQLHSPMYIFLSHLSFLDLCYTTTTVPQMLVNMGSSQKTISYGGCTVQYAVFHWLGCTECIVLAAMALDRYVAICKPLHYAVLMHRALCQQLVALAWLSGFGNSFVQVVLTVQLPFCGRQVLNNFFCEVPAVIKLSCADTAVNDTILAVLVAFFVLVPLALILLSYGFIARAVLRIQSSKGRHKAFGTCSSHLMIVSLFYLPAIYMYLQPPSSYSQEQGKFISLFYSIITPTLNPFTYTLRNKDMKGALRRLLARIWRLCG
Outline: as §1

OR2B2 (Homo sapiens) = target: T19, OR2B2 (Homo sapiens) (UniProt Q9GZK3)
T19 sequence (whole entry): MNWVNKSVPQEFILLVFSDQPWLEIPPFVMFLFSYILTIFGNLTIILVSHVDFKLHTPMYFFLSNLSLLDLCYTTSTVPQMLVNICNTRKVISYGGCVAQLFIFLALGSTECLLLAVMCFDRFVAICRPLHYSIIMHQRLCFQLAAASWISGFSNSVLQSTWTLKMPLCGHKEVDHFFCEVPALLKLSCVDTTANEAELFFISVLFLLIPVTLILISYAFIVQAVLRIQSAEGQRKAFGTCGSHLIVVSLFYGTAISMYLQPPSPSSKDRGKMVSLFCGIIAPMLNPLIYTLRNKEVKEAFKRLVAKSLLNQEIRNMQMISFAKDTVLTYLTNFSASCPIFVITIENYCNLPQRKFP
Outline: as §1

Measured: odorant receptor agonist call

CCCC(S)CCOC(C)=O (centres undefined)
inactive: all assays above
